A word on the Vd: it is a proportionality between amount in the body and measured concentration, not a real space. Low values mean little distribution into tissue, high ones wide distribution into tissue. One may read the bioavailability as the share of a dose that reaches the circulation, judged against a reference dose that is usually intravenous.

Values after ≈ are worked out from the molar mass of the structure shown. Where only a bound is given, the exact number is not on record here.

A short description of data set [1]: Thermodynamic solubility of the compound at pH 7.4. Format: physicochemical. Conditions: buffer, read-out: Therm_solubility. Summed up:
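Thermodynamic solubility measured at pH 7.4.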

Data set [2] is described as follows: Ratio of unbound drug level in brain to plasma in Sprague-Dawley rat at 0.5 mg/kg, iv. Also noted: dose 0.5 mg/kg, route intravenous. Format: ADME, organism-based. To be noted: read-out: K(p,uu,brain). Summed up: (§1)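 Male Sprague−Dawley rats given 0.5 mg/kg iv in 60% NMP solution, n = 3. Brain/plasma value is the unbound brain to unbound plasma AUC ratio after this iv dose.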

Data set [3] can be described thus: Volume of distribution in Sprague-Dawley rat at 0.5 mg/kg, iv. Format: ADME, organism-based. Also noted: dose 0.5 mg/kg, route intravenous. Conditions: in vivo. The procedure, abridged: as §1
The nature of data set [4]: Plasma clearance in Sprague-Dawley rat at 0.5 mg/kg, iv. Also noted: dose 0.5 mg/kg, route intravenous. Format: ADME, organism-based. The procedure, abridged: as §1
Data set [5] can be described thus: Oral bioavailability in beagle dog at 1 mg/kg. Format: ADME, organism-based, Canis lupus familiaris. To be noted: in vivo. The procedure, abridged:
(§2)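 Male Beagle dogs, n = 3. iv dose 0.5 mg/kg in 30% NMP solution; oral dose 1 mg/kg as aqueous suspension of 1% RC591 + 0.2% tween80.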

Data set [6] can be described thus: Plasma clearance in beagle dog at 0.5 mg/kg, iv and 1 mg/kg, po. Format: ADME, organism-based, Canis lupus familiaris. The procedure, abridged: as §2

In the case of `CNc1nc(Nc2cc(F)c(C(=O)N3CCOCC3)cc2OC)ncc1C(F)(F)F`, the solubility thermodynamic in data set [1] is less than 0.9 µg/mL.
Take `CNc1nc(Nc2cnn(CC(C)(C)O)c2C)ncc1C(F)(F)F`: the Kp uu in data set [2] was found to be 0.26. Further, the Vd in data set [3] turned out to be 0.88 L/kg. The same compound showed a clearance in data set [4] of 35 mL/min/kg.
In the case of `CNc1nc(Nc2cnn(CC(C)(C)O)c2Cl)ncc1C(F)(F)F`, the Kp uu in data set [2] was determined as 0.37. This compound also showed a Vd in data set [3] of 2.5 L/kg. The compound further displayed a bioavailability in data set [5] of 31%. The clearance turned out to be 22 mL/min/kg in data set [6] and 21 mL/min/kg in data set [4]. The solubility thermodynamic in data set [1] came out at 20 µg/mL (≈ 54.8 µM).

Values taken from ChEMBL document CHEMBL2321736 (ACS Med Chem Lett, 2013).
